# Assay outcomes: PubChem BioAssay, The Scripps Research Institute Molecular Screening Center
# M4 PAM = human M4 muscarinic receptor positive allosteric modulators, primary screen, CHO-K1 cells, Fluo-8 calcium fluorescence. Muscarinic acetylcholine receptor M4 (Homo sapiens), P08173. CHO-K1 hM4/Gqi5, ACh EC20; 0% = ACh EC20, 100% = maximal ACh. activation, % at 3 µM. 360,000 tested, 0.4% active;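 active = activation above its plate's cutoff, the mean activation of sample wells plus 3 SD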
# Target sequence (P08173 whole entry, looked up): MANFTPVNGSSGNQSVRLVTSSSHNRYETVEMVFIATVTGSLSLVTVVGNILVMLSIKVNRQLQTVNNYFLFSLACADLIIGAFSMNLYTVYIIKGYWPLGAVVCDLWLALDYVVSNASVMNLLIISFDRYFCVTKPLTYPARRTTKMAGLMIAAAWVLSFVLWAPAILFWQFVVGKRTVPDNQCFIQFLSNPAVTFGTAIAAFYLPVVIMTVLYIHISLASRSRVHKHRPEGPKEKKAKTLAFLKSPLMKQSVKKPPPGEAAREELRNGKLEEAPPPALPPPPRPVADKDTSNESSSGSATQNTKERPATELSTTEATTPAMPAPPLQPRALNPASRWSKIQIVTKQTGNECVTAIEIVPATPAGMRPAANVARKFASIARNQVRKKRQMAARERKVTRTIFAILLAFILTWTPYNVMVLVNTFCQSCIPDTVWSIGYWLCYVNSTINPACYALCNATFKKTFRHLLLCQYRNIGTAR
# M4 antag = human M4 muscarinic receptor antagonists, primary screen, CHO cells, Fluo-8 calcium fluorescence; inhibition, % at 3 µM; 360,000 tested, 0.73% active; CHO-hM4 cells, ACh EC80; AID 624125, 2012;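 active = inhibition above its plate's cutoff, the mean inhibition of sample wells plus 3 SD, cut at about 27% in these data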;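 also: 0% = acetylcholine EC80 with DMSO and 100% = DMSO without agonist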
# CHRM5 antagonist = human M5 muscarinic receptor antagonists, primary screen, CHO cells, Fluo-8 calcium fluorescence; Muscarinic acetylcholine receptor M5 (Homo sapiens), P08912; CHO-hM5 cells, ACh EC80; inhibition, % at 3 µM; 360,000 tested, 0.59% active;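 active = inhibition above a per-plate cutoff, the mean of that plate's test compounds plus 3 SD, cut at about 27% in these data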;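 also: 0% = acetylcholine EC80 with DMSO and 100% = DMSO without agonist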
# CHRM5 agonist = human M5 muscarinic receptor agonists, primary screen, CHO-K1 cells, Fluo-8 calcium fluorescence. Muscarinic acetylcholine receptor M5 (Homo sapiens), P08912. CHO-K1 hM5 cells; 0% DMSO wells, 100% maximal acetylcholine response. activation, % at 3 µM. 360,000 tested, 0.19% active. AID 624037, 2012;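 active = activation above the run's mean over test compounds plus 3 SD, cut at about 23% in these data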;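 also: signal is peak over basal fluorescence ratio across the kinetic read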
# M4 ag = human M4 muscarinic receptor agonists, primary screen, CHO-K1 cells, Fluo-8 calcium fluorescence; Muscarinic acetylcholine receptor M4 (Homo sapiens), P08173; CHO-K1 hM4/Gqi5; vehicle 0%, full acetylcholine response 100%; activation, % at 3 µM; 360,000 tested, 0.14% active; AID 624127, 2012;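 active = activation above the run mean over all test wells plus 3 SD, cut at about 32% in these data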;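 also: peak over basal fluorescence ratio per well then scaled between controls; 0% = DMSO wells and 100% = acetylcholine at EC100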
# M5 PAM = human M5 muscarinic receptor positive allosteric modulators, primary screen, CHO-K1 cells, Fluo-8 calcium fluorescence | Muscarinic acetylcholine receptor M5 (Homo sapiens), P08912 | CHO-K1 hM5, ACh EC20 PAM; 0% = ACh EC20, 100% = ACh EC100 | activation, % at 3 µM | 360,000 tested, 0.3% active;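 active = activation above the run cutoff, the mean activation of all test compounds plus 3 SD, cut at about 18% in these data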
#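 system = human M5 receptor in CHO-K1 cells | compound = one concentration, 3 µM final (nominal) | schedule = Post-acetylcholine fluorescence recording 140 s | signal = Fluo-8 calcium dye fluorescence, kinetic read | benchmarks = low control EC20 acetylcholine (0%), high control EC100 acetylcholine (100%) | repeats = singlicate, one well per test compound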
# The depositor's hits bear a star; ! = a repeat was not active. The list is not random: actives were taken first. Their share in the collection is about 1.9%.
SMILES,M4 PAM,M4 antag,CHRM5 antagonist,CHRM5 agonist,M4 ag,M5 PAM
CCOC(=O)N1CCC(N2CCCC(C(=O)c3cc(C)c(OC)c(C)c3)C2)CC1 (stereo not drawn),-15.9,21.4,35.8*,-11.1,2.5,-19.7
O=C(COC(=O)c1ccccc1O)NCCc1c[nH]c2ccccc12,2.2,-1.3,12.2,-2.5,4.6,-18.5
CCOC(=O)Cn1nc(C)n(-c2cccc(Cl)c2)c1=O,23.7,-11.6,-5.2,5.6,2.7,18.9*
COc1ccc(CC(N)c2csc(NC(=O)c3cc(C(C)(C)C)oc3C)n2)cc1 (stereo not drawn),-2.0,5.7,2.0,-1.9,18.5,1.5
CCc1ccc(/C=C2\SC(=S)N(CCCC(=O)N3CCN(C)CC3)C2=O)cc1,-4.5,5.6,12.0,0.5,7.4,-10.7
O=C(COC(=O)c1ccccn1)NC12CC3CC(CC(C3)C1)C2,10.9,29.7*,4.5,0.8,1.5,7.2
C[C@H](CO)N1C[C@H](C)[C@@H](CN(C)S(C)(=O)=O)Oc2ccc(NC(=O)Nc3ccccc3)cc2C1=O,4.1,-2.0,0.1,2.1,2.8,21.8*
CC(OCCN1CCCC1)(c1ccc(F)cc1)c1ccc(F)cc1,-37.9,46.7*,35.8*,-7.3,4.0,-19.8
Cc1ccc(C(=O)N/C(=C/c2ccccc2)C(=O)NCC2CCCO2)cc1 (stereo not drawn),15.3,-22.0,-10.0,-2.8,-0.6,21.5*
O=C(O)Cn1c(=O)cnc2ccccc21,5.5,26.6*,11.3,-3.0,1.8,0.4
COc1c(O)cc2c(c1O)C1OC(CO)C(O)C(O)C1OC2=O (stereo not drawn),6.8,-35.9,-2.3,45.7*,6.5,-15.4
O=C(Nc1cccc(-c2cccc(Cl)c2)c1)C1CCN(Cc2nccs2)CC1,-5.5,1.3,3.4,-0.2,11.0,-3.6
CCC(c1nnnn1Cc1ccc(F)cc1)N1CCN(C)CC1 (stereo not drawn),24.3*,-16.1,1.7,-13.6,1.6,8.7
CC(C(=O)Nc1ccc2c(c1)OCCO2)c1ccc([N+](=O)[O-])cc1 (stereo not drawn),-9.9,2.6,1.4,32.3*,17.1,-10.6
CCOC(=O)C1(C)CCCN1C(=O)c1cncc(Br)c1 (stereo not drawn),-1.2,-7.5,1.4,-0.8,-0.1,0.0
Cc1ccc(SCc2[nH]nc3c2C2(CCSCC2)C(C#N)=C(N)O3)cc1,-1.2,2.9,-4.9,3.2,3.7,3.6
CN1CCN(CCCN2c3ccccc3Sc3ccc(C(F)(F)F)cc32)CC1,-5.5,85.2*!,8.4,-10.6,4.6,-24.3
COc1ccc(OC)c(/C=C2\NC(=O)NC2=O)c1,-2.4,-7.6,-0.5,1.4,1.6,-1.5
COC(=O)Cc1ccc(OC2(C)CCN(Cc3csc4ccccc34)C2)cc1 (stereo not drawn),-13.3,54.2*,6.7,-2.1,1.1,-19.0
Cc1cc(NC(=O)COC(=O)C2CCCN2C(=O)c2cccs2)no1 (stereo not drawn),2.2,-7.1,-12.3,-1.4,2.0,31.7*
O=C1OC(C(=O)Nc2ccccc2)Cc2ccccc21 (stereo not drawn),12.3,-1.2,2.5,-2.7,1.3,8.6
CC(=O)C1(O)CCC2C3CC(C)C4=CC(=O)CCC4(C)C3CCC21C (stereo not drawn),-7.0,44.0*,-8.1,-0.1,4.3,-0.8
O=C(CN1CCN(S(=O)(=O)c2ccc(F)cc2)CC1)NCC1(N2CCOCC2)CCCCC1,-5.2,3.0,5.8,-0.6,0.6,-2.3
Cc1cc(C)n(-c2ccnc3cc(Cl)ccc23)n1,4.8,-4.2,7.7,-3.0,0.0,1.9
CCOC(=O)C1CCCN1C(=O)C1(NC(C)=O)CCCC1 (stereo not drawn),8.8,-9.8,12.5,0.6,0.8,-1.9
SMILES,M4 PAM,M4 antag,CHRM5 antagonist,CHRM5 agonist,M4 ag,M5 PAM
C[C@@H](C(=O)N[C@@H](Cc1c[nH]c2ccccc12)C(=O)O)n1nnc2ccccc2c1=O,8.7,9.7,-3.8,-0.5,0.5,-1.2
CCOC(=O)CSc1nc(C)c2ccccc2n1,-4.4,3.5,4.7,0.2,0.2,-2.3
Cc1cccn2c(=O)c(/C=C(\C#N)C(N)=O)c(N3CCN(Cc4ccc5c(c4)OCO5)CC3)nc12,-19.9,39.8*,-13.4,-6.8,6.5,1.9
COc1cc(C=O)ccc1OC(=O)c1cccnc1,0.0,-7.8,29.8*,-2.1,1.1,-13.8
Cc1nc2nc(SCC(=O)NCCCN3CCCC3)nn2c(C)c1Cc1ccccc1Cl,-20.1,27.4*,26.3,-8.7,0.6,-14.9
C(=N\n1cnnc1)/c1ccc(OCc2ccccc2)cc1,2.6,-6.8,-6.3,-0.7,1.1,-3.0
CCCC(=O)Nc1ccc(C(=O)NNC(=S)NC(=O)c2ccc(Br)o2)cc1,-13.4,34.1*,6.7,-0.8,-1.3,-5.1
CC(C)C(O)(C#CCN1CCCC1)c1ccccc1 (stereo not drawn),-12.4,45.6*,58.1*,-11.1,0.7,-15.2
COC(=O)c1[nH]c2ccc(F)cc2c1NS(=O)(=O)c1ccc(F)c(C)c1,-30.6,39.6*,19.8,-5.3,4.8,-10.2
CN(CC(=O)Nc1ccc(N2CCOCC2)cc1)CC(=O)Nc1cccc(C#N)c1,22.8*,-0.6,4.7,2.9,5.6,5.8
Cc1ccc(NNC(=O)Nc2ccc(Cl)cc2)nn1,-0.3,-4.0,15.9,-0.9,1.1,-3.0
COc1ccc(/C(N)=N/OC(=O)C2CCCCC2)cc1,6.3,-7.0,-3.7,-2.3,0.6,1.7
Cc1ccc(-c2nn(-c3ccccc3)cc2CN(Cc2ccccc2)C(=O)c2ccco2)o1,-27.3,51.8*,10.4,1.8,10.3,-13.0
O=C(NC1CCCCC1)c1ccc2snnc2c1,3.6,-15.2,-3.5,-2.5,0.3,-3.3
CC1=CC(C)(C)NC(=S)N1c1cccc2cc(S(=O)(=O)O)ccc12,-9.5,7.2,27.3*,-0.2,15.0,-14.2
CC[N+](CC)(CC#Cc1ccccc1)CC#Cc1ccccc1,-47.7,22.7,30.7*,-21.9,0.3,-31.4
CCOC(=O)c1c(-c2ccc(C)o2)csc1NC(=O)COC(=O)c1cccs1,-15.5,29.2*,14.4,2.0,11.0,-18.8
Cc1ccc(OCC(=O)NC(=S)Nc2cccc(C)n2)cc1,8.8,-9.2,-3.8,-1.9,-0.6,6.0
